The values that follow come from ChEMBL document CHEMBL1121480, “Conversion of ergolines to hexahydro- and octahydrobenzo[f]quinolines (depyrroloergolines)” (1980).

Common to all, as to type: functional
Assay [1] deals with Rattus norvegicus. The experiment in a line: Evaluated for the prolactin inhibition at the dose 50 ug/kg administered intraperitoneally. The settings on record: ip. Put shortly: (§1)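 Reserpinized male rats given 50 μg/kg ip; serum prolactin (ng/mL) measured by the method of Clemens et al. against vehicle controls; % inhibition from treated vs control means; mean ± SEM of 10 rats; significance versus control.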

Assay [2] deals with Rattus norvegicus. The experiment in a line: Evaluated for the prolactin inhibition at the dose 50 ug/kg administered intraperitoneally (treatment). The gist of the method:
as §1

For assay [3], the system named is Rattus norvegicus. The experiment in a line: Evaluated for the Average turns per first 15 minutes after administration of 1 mg/kg intraperitoneally. The conditions noted are these: route intraperitoneal.
Assay [4] has as its system Rattus norvegicus. The assay can be described thus: Evaluated for the rat turning after administration of 1 mg/kg intraperitoneally. The settings on record: route intraperitoneal.

`CCCN1C[C@H](CSC)C[C@@H]2c3cccc4[nH]cc(c34)C[C@H]21` [PERGOLIDE]: the inhibition in vivo at 0.05 mg/kg with Rattus norvegicus [1] amounted to 95%. In the assay with Rattus norvegicus [2], this compound came in with a serum prolactin level of 1.6 ng/mL. Besides, the “Average turns/first 15 min” value in the assay with Rattus norvegicus [3] worked out at 102. Moreover, the Rat turning with Rattus norvegicus [4] is on record as 100%.
The matching figures for `CC1=C[C@@H]2c3cccc4[nH]cc(c34)C[C@H]2N(C)C1` [AGROCLAVINE]: 63%, 11.7 ng/mL, 95 and 100%.
For the compound `C[C@@H](CO)NC(=O)[C@@H]1C=C2c3cccc4[nH]cc(c34)C[C@H]2N(C)C1.O=C(O)/C=C\C(=O)O` [ERGONOVINE MALEATE], the inhibition in vivo at 0.05 mg/kg in the assay with Rattus norvegicus [1] was 36%. Besides, in the assay on Rattus norvegicus [2], the serum prolactin level worked out at 11.7 ng/mL. Moreover, in the assay on Rattus norvegicus [3], the “Average turns/first 15 min” value came out at 0. In the assay with Rattus norvegicus [4], the Rat turning amounted to 0%.
The matching figures for `CCCN1C[C@H](CSC)C[C@@H]2c3ccccc3CC[C@H]21.O=C(O)C(=O)O` [DEPYRROLO PERGOLIDE]: 35%, 11.6 ng/mL, 48 and 67%.
The like results for `C[C@@H](CO)NC(=O)C1C=C2c3ccccc3CC[C@H]2N(C)C1` (some centres undefined) [DEPYRROLO ERGONOVINE] were, in that order, -24%, 28.4 ng/mL, 0 and 0%.
The matching figures for `CC1=C[C@@H]2c3ccccc3CC[C@H]2N(C)C1.O=C(O)C(=O)O` [DEPYRROLO AGROCLAVINE]: 9%, 35.2 ng/mL, 0 and 0%.
